Laboratory results published in ChEMBL document CHEMBL1157201, “1,5-Disubstituted 1,2,3-triazoles as cis-restricted analogues of combretastatin A-4: Synthesis, molecular modeling and evaluation as cytotoxic agents and inhibitors of tubulin” (Bioorg Med Chem, 2008).

What was measured:
Tubulin = Tubulin (Sus scrofa, UniProt P02554+P02550); assay: Inhibition of pig brain tubulin polymerization
In short: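 Porcine brain tubulin stored at -78 °C. Mixed with Mes buffer (0.1 M Mes, 1 mM EGTA, 0.5 mM MgCl2, pH 6.6) and GTP (stock 5 mM) plus drug in DMSO, in a plate prechilled 30 min at 4 °C. Absorbance at 350 nm followed 60 min at 25 °C against drug-only blanks and untreated controls. IC50 derived graphically as percentage of control assembly.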

K562 = assay: Cytotoxicity against human K562 cells after 5 days by MTT assay; assay type: functional, cell-based; conditions: K562, 120 h
In short: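 K562 chronic myelogenous leukemia cells grown in antibiotic-free RPMI with 2-mercaptoethanol (2 μM), L-glutamine (2 mM) and 10% FCS, seeded at ca 40,000 cells/mL. DMSO-dissolved drug added as a serial dilution series, with a drug-free control. Incubated 37 °C, 5% CO2. MTT (3 mg/mL in PBS) added for 3 h, formazan dissolved in DMSO, OD read at 540 and 690 nm. IC50 derived graphically as percentage of control growth.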

OVCAR = assay: Cytotoxicity against human OVCAR cells assessed as [3H]thymidine incorporation after 72 hrs by microplate scintillation counter; assay type: functional, cell-based
In short: (§1)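 RPMI 1640 with 2 mM L-glutamine, plus 5% FCS (WM35, WM239) or 10% FCS (SKOV, OVCAR, MDA-MB231, SK-BR 3); SK-BR 3 medium also had 12,5 µM insulin. 1 µCi [3H]thymidine label for the final 24 h. Controls got solvent-only medium. Values are medians of three experiments.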

[1] = Cytotoxicity against human WM35 cells assessed as [3H]thymidine incorporation after 72 hrs by microplate scintillation counter; assay type: functional, cell-based; in short: as §1
SK-BR-3 = assay: Cytotoxicity against human SK-BR3 cells assessed as [3H]thymidine incorporation after 72 hrs by microplate scintillation counter; assay type: functional, cell-based; in short: as §1
MDA-MB-231 = assay: Cytotoxicity against human MDA-MB-231 cells assessed as [3H]thymidine incorporation after 72 hrs by microplate scintillation counter; assay type: functional, cell-based; in short: as §1
[2] = Cytotoxicity against human SKOV cells assessed as [3H]thymidine incorporation after 72 hrs by microplate scintillation counter; assay type: functional, cell-based; in short: as §1
[3] = Cytotoxicity against human WM239 cells assessed as [3H]thymidine incorporation after 72 hrs by microplate scintillation counter; assay type: functional, cell-based; in short: as §1

`COc1ccc(-c2cnnn2-c2cc(OC)c(OC)c(OC)c2)cc1Br` showed an IC50 (Tubulin) greater than 20000 nM and an IC50 (K562) of 57 nM.

`COc1ccc(/C=C\c2cc(OC)c(OC)c(OC)c2)cc1O` [COMBRETASTATIN A4] showed an IC50 (OVCAR) of 3.3 nM, an IC50 [1] of 2.5 nM and an IC50 (SK-BR-3) of 5.1 nM. The IC50 (MDA-MB-231) was 6 nM, the IC50 [2] was 3.3 nM and the IC50 [3] was 2.8 nM. It also gave an IC50 (K562) of 10 nM.

`COc1ccc(-c2cnnn2-c2cc(OC)c(OC)c(OC)c2)cc1` gave an IC50 (Tubulin) of 7000 nM and an IC50 (K562) of 27 nM.

`COc1ccc(-n2nncc2-c2cc(OC)c(OC)c(OC)c2)cc1` gave an IC50 (K562) of 4000 nM.

`COc1ccc(-c2cnnn2-c2cc(OC)c(OC)c(OC)c2)cc1[N+](=O)[O-]` gave an IC50 (Tubulin) greater than 20000 nM and an IC50 (K562) of 460 nM.

With `COc1ccc(-c2cn(-c3cc(OC)c(OC)c(OC)c3)nn2)cc1N` the IC50 (Tubulin) was greater than 20000 nM and the IC50 (K562) was 1300 nM.

`COc1ccc(-n2nncc2-c2cc(OC)c(OC)c(OC)c2)cc1N` showed an IC50 (Tubulin) greater than 20000 nM and an IC50 (K562) of 570 nM.

Work on `COc1ccc(-c2cn(-c3cc(OC)c(OC)c(OC)c3)nn2)cc1[N+](=O)[O-]` yielded an IC50 (K562) greater than 10000 nM.

`COc1ccc(-c2cnnn2-c2cc(OC)c(OC)c(OC)c2)cc1O` showed an IC50 (Tubulin) of 12600 nM.

Molecule `COc1ccc(-n2nncc2-c2cc(OC)c(OC)c(OC)c2)cc1[N+](=O)[O-]` has an IC50 (K562) greater than 10000 nM.

Molecule `COc1ccc(-c2cnnn2-c2cc(OC)c(OC)c(OC)c2)cc1N` has an IC50 (OVCAR) of 4.7 nM, an IC50 [1] of 3.9 nM and an IC50 (SK-BR-3) of 4 nM. It also gave an IC50 (MDA-MB-231) greater than 10 nM, an IC50 [2] of 4.9 nM and an IC50 [3] of 5.1 nM. The IC50 (Tubulin) was 4800 nM and the IC50 (K562) was 11 nM.

Molecule `COc1ccc(-n2nncc2-c2cc(OC)c(OC)c(OC)c2)cc1Br` has an IC50 (K562) of 3600 nM.

`COc1ccc(-n2nncc2-c2cc(OC)c(OC)c(OC)c2)cc1O` showed an IC50 (Tubulin) of 14000 nM and an IC50 (K562) of 410 nM.
